In ChEMBL document CHEMBL4431310, “Characterization and in vitro activity of a branched peptide boronic acid that interacts with HIV-1 RRE RNA” (Bioorg Med Chem, 2016):
pKd: −log10 of the molar value. Activity calls are given as the source filed them. The calls are words filed in the database; no cut-off is given here. *1 amine or outer side, *2 acyl side, *3 side chain or, on linkers, in order; H or OH if unused. Where a SMILES comes first, the peptide text is derived from it. Side-chain parts run from the residue outwards. The star is where a group is joined. X3 = NCCCC[C@H](N)C(=O)N[C@@H](CCCCNC(=O)c1ccc(B(O)O)cc1)C(=O)*; Benzoyl(4-B(OH)2) = O=C(c1ccc(B(O)O)cc1)*; εLys = N[C@@H](CCCCN[*:1])C(=O)[*:2]

How the values were obtained:
[1] = system: Human immunodeficiency virus 1; experiment: Antiviral activity against HIV-1 NL4-3 infected in human U87 cells expressing CD4.CXCR4 assessed as inhibition of p24 production at 100 uM measured after 4 days by p24 ELISA; type: functional, organism-based
[2] = system: Human immunodeficiency virus 1; experiment: Antiviral activity against HIV-1 NL4-3 infected in human U87 cells expressing CD4.CXCR4 assessed as inhibition of p24 production at 10 uM measured after 4 days by p24 ELISA; type: functional, organism-based
[3] = molecular target: Rev responsive element (RRE) RNA; experiment: Binding affinity to HIV-1 RRE 2B RNA measured after 4 hrs by dot blot assay; type: nucleic-acid assay, Human immunodeficiency virus 1
Outline: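 RNA at 0.4 nM titrated with peptide 0.001–100 µM for 4 h at rt, filtered through nitrocellulose, washed twice, imaged by phosphorimaging. Kd from four-parameter logistic fit of densitometry; triplicate, SD reported.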

[4] = system: Human immunodeficiency virus 1; experiment: Antiviral activity against HIV-1 NL4-3 infected monkey 5BD.1 cells assessed as reduction in p24 production at 10 uM measured over 24 hrs by p24 ELISA; type: functional

**Q.** Cc1cn([C@H]2C[C@H](N=[N+]=[N-])[C@@H](CO)O2)c(=O)[nH]c1=O was tested. Which inhibition [1] did it give?
**A.** Active

**Q.** And the inhibition [2]?
**A.** Active

**Q.** C[C@@H](O)[C@H](NC(=O)[C@@H]1CCCN1C(=O)[C@H](CCCCNC(=O)[C@H](CCCCN)NC(=O)[C@H](Cc1ccc(O)cc1)NC(=O)[C@@H](N)Cc1c[nH]c2ccccc12)NC(=O)[C@H](CCCCN)NC(=O)[C@H](Cc1ccc(O)cc1)NC(=O)[C@@H](N)Cc1c[nH]c2ccccc12)C(=O)N[C@@H](Cc1c[nH]c2ccccc12)C(=O)N[C@@H](Cc1ccc(O)cc1)C(=O)O (H-WYKK([Lys-Tyr-Trp])PTWY-OH) was tested. Which pKd [3] did it give?
**A.** 4.55

**Q.** What about the inhibition [4] of the same molecule?
**A.** Active

**Q.** What about the inhibition [2] of the same molecule?
**A.** inactive

**Q.** Which results are given for CC(C)C[C@H](NC(=O)[C@H](CCCCN)NC(=O)[C@H](CCCCNC(=O)[C@H](CCCCN)NC(=O)[C@H](CCCCNC(=O)c1ccc(B(O)O)cc1)NC(=O)[C@@H](N)CCCCN)NC(=O)[C@H](CCCCN)NC(=O)[C@H](CCCCNC(=O)c1ccc(B(O)O)cc1)NC(=O)[C@@H](N)CCCCN)C(=O)N[C@@H](CCCCN)C(=O)N[C@@H](Cc1ccc(O)cc1)C(=O)O (H-KK(Benzoyl(4-B(OH)2))KK([Lys-X3])KLKY-OH)?
**A.** pKd [3]: 4.23; inhibition [4]: Active; inhibition [2]: inactive

**Q.** NCCCC[C@H](NC(=O)[C@H](CCCCN)NC(=O)[C@@H](N)Cc1c[nH]c2ccccc12)C(=O)NCCCC[C@H](NC(=O)[C@H](CCCCN)NC(=O)[C@H](CCCCN)NC(=O)[C@@H](N)Cc1c[nH]c2ccccc12)C(=O)N[C@@H](CCCCNC(=O)c1ccc(B(O)O)cc1)C(=O)N[C@@H](Cc1ccc(O)cc1)C(=O)N[C@@H](Cc1c[nH]c2ccccc12)C(=O)N[C@@H](Cc1ccc(O)cc1)C(=O)O (H-WKKK([Lys-Lys-Trp])K(Benzoyl(4-B(OH)2))YWY-OH) was tested. Which pKd [3] did it give?
**A.** 5.85

**Q.** And the inhibition [4]?
**A.** Active

**Q.** And the inhibition [2]?
**A.** inactive

**Q.** With NCCCC[C@H](NC(=O)[C@H](Cc1ccc(O)cc1)NC(=O)[C@@H](N)CCCCNC(=O)c1ccc(B(O)O)cc1)C(=O)NCCCC[C@H](NC(=O)[C@H](CCCCN)NC(=O)[C@H](Cc1ccc(O)cc1)NC(=O)[C@@H](N)CCCCNC(=O)c1ccc(B(O)O)cc1)C(=O)N[C@@H](Cc1cnc[nH]1)C(=O)N[C@@H](CCCCN)C(=O)N[C@@H](CCCCN)C(=O)N[C@@H](Cc1ccc(O)cc1)C(=O)O (H-K(Benzoyl(4-B(OH)2))YKK([Lys-Tyr-εLys-Benzoyl(4-B(OH)2)])HKKY-OH) as the molecule, how does the pKd [3] read?
**A.** 4.06

**Q.** And the inhibition [4]?
**A.** Active

**Q.** And the inhibition [2]?
**A.** inactive

**Q.** Which results are given for Nc1ccn([C@@H]2CS[C@H](CO)O2)c(=O)n1?
**A.** inhibition [1]: Active; inhibition [2]: Active

**Q.** N[C@@H](Cc1ccc(B(O)O)cc1)C(=O)N[C@@H](Cc1ccc(O)cc1)C(=O)N[C@@H](Cc1ccc(B(O)O)cc1)C(=O)NCCCC[C@H](NC(=O)[C@H](Cc1ccc(B(O)O)cc1)NC(=O)[C@H](Cc1ccc(O)cc1)NC(=O)[C@@H](N)Cc1ccc(B(O)O)cc1)C(=O)O was tested. Which pKd [3] did it give?
**A.** < 4.00
